Data as given in ChEMBL document CHEMBL4177771, “Endoplasmic Reticulum-Localized Two-Photon-Absorbing Boron Dipyrromethenes as Advanced Photosensitizers for Photodynamic Therapy” (J Med Chem, 2018).
The source made the active and inactive calls. The rule behind the calls is not given here.

Assays:
[1] = Drug uptake in lysosome of human HepG2 cells at 4 uM after 4 hrs by […]-based confocal microscopic method; assay type: ADME, subcellular; details: hepg2, 4 h
HeLa [2] = test: Photocytotoxicity against human HeLa cells assessed as decrease in cell viability preincubated in dark for 2 hrs followed by illumination by halogen lamp for 20 mins by MTT assay; assay type: functional, cell-based
In short: (§1)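 Cells seeded at 2 × 10^5 cells mL−1 in 96-well plates 24 h before; 2 h dark incubation with compound (0.0125–0.4 μM or 0.5–8 μM), PBS wash, re-feed. Then 300 W halogen lamp with red filter (λ > 610 nm), 40 mW cm−2, 20 min at r.t. (48 J cm−2). MTT read-out at 490 nm. IC50 = concentration killing 50% of cells. Three independent experiments, quadruplicate.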

[3] = Stability of the compound in PBS at 2 uM measured over 25 mins in presence of illumination by halogen lamp; assay type: physicochemical; details: buffer
[4] = Induction of singlet oxygen generation in DMF assessed as increase in decay of DPBF at 1 uM by spectroscopic method
[5] = Drug uptake in endoplasmic reticulum of human HepG2 cells at 4 uM after 4 hrs by ER-tracker green-based confocal microscopic method; assay type: ADME, subcellular; details: hepg2, 4 h
In short: (§2)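 Cells on glass-bottom dishes given 2 μM for 2 h or 4 μM for 4 h at 37 °C. After PBS washes, stained in HBSS with 0.2 μM ER-tracker or Mito-tracker green for 15 min at 37 °C. Confocal imaging: trackers excited at 488 nm, emission 500–570 nm; BODIPY excited at 633 nm, emission 650–760 nm.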

HepG2 [6] = test: Photocytotoxicity against human HepG2 cells assessed as decrease in cell viability preincubated in dark for 2 hrs followed by illumination by halogen lamp for 20 mins by MTT assay; assay type: functional, cell-based; in short: as §1
[7] = Induction of singlet oxygen generation in PBS assessed as increase in decay of DPBF at 2 uM by spectroscopic method; assay type: functional
[8] = Drug uptake in endoplasmic reticulum of human HeLa cells at 4 uM after 4 hrs by ER-tracker green-based confocal microscopic method; assay type: ADME, subcellular; in short: as §2
[9] = Drug uptake in human HeLa cells at 4 uM after 4 hrs by flow cytometric method; assay type: ADME, cell-based
In short: (§3)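 Cells in 35 mm dishes incubated in RPMI 1640 at 37 °C, 5% CO2, with 2 μM for 2 h or 4 μM for 4 h. Rinsed, trypsinised, pelleted at 400g, resuspended in HBSS. Flow cytometry on 10^4 cells: excitation 640 nm, emission 720–840 nm. Triplicate; mean ± SD of three independent experiments.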

[10] = Drug uptake in mitochondria of human HepG2 cells at 4 uM after 4 hrs by Mito-tracker green-based confocal microscopic method; assay type: ADME; details: hepg2, 4 h; in short: as §2
[11] = Drug uptake in mitochondria of human HeLa cells at 4 uM after 4 hrs by Mito-tracker green-based confocal microscopic method; assay type: ADME; in short: as §2
[12] = Dark toxicity against human HeLa cells assessed as decrease in cell viability at 0.5 to 8 uM incubated for 2 hrs by MTT assay; assay type: cell-based
In short: (§4)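 Cells seeded at 2 × 10^5 cells mL−1 in 96-well plates 24 h before; incubated with compound (0.4–0.0125 μM or 8–0.5 μM series) in dark 2 h, washed with PBS, re-fed, kept unirradiated. MTT (3 mg mL−1) added, 4 h at 37 °C, DMSO added, absorbance at 490 nm. Mean ± SEM of three independent experiments, each in quadruplicate. HepG2 cells were grown in RPMI 1640 and HeLa in DMEM.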

[13] = Dark toxicity against human HepG2 cells assessed as decrease in cell viability at 0.5 to 8 uM incubated for 2 hrs by MTT assay; assay type: cell-based; details: hepg2, 2 h; in short: as §4
[14] = Drug uptake in human HepG2 cells at 4 uM after 4 hrs by flow cytometric method; assay type: ADME, cell-based; details: hepg2, 4 h; in short: as §3
[15] = Drug uptake in lysosome of human HeLa cells at 4 uM after 4 hrs by […]-based confocal microscopic method; assay type: ADME, subcellular
HeLa [16] = test: Induction of apoptosis in human HeLa cells at 2 uM incubated in dark for 2 hrs measured after 3 hrs by propidium iodide staining-based laser scanning microscopic method; assay type: cell-based
In short: (§5)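 HeLa cells given 2 μM for 2 h, rinsed and re-fed. Irradiated with 800 nm laser (400 mW) for 10 min at 37 °C, 5% CO2; dark controls kept unirradiated. After 3 h, stained with PI (50 μg in 1 mL PBS) for 10 min, rinsed. Imaged with PI excited at 488 nm (550–700 nm) and BODIPY at 633 nm (640–735 nm), plus bright field.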

HepG2 [17] = test: Induction of endoplasmic reticulum stress in human HepG2 cells assessed as upregulation of GRP78 expression at 0.15 uM after 4 to 8 hrs in presence of light by Western blot method; assay type: functional, cell-based
In short: (§6)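 HepG2 cells in 60 mm dishes treated with 150 nM in RPMI 1640, with or without illumination (λ > 610 nm). Lysed in RIPA buffer at 2, 4, 6 and 8 h after PDT. Equal protein run on 10% polyacrylamide gels and transferred to PVDF. Blocked in 5% nonfat milk, probed for GRP78, CHOP and actin, with HRP chemiluminescent detection. Control cells were illuminated without compound.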

HepG2 [18] = test: Increase in intracellular calcium levels in human HepG2 cells at 0.05 to 0.8 uM after 2 hrs in absence of light by fluo-3 AM dye-based fluorescence assay; assay type: ADME, cell-based; details: hepg2, 2 h
In short: (§7)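 HepG2 cells in 96-well plates given 0.05–0.8 μM in RPMI 1640 for 2 h, with or without illumination (λ > 610 nm). Afterwards washed, loaded with Fluo-3 AM (2.5 μM in HBSS) for 1 h at 37 °C in dark. Washed, re-fed with HBSS, fluorescence read at 485/535 nm. Mean with SEM of three independent experiments.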

HepG2 [19] = test: Induction of reactive oxygen species generation in human HepG2 cells at 0.05 to 0.8 uM after 2 hrs in absence of light by H2DCFDA probe-based fluorescence assay; assay type: cell-based; details: hepg2, 2 h
In short: (§8)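 HepG2 cells in 96-well plates incubated 2 h with 0.05–0.8 μM in RPMI 1640, washed, then loaded with H2DCFDA (10 μM in HBSS) for 30 min at 37 °C in dark. Washed, re-fed with HBSS, then irradiated (λ > 610 nm) or left dark. Fluorescence read at 485/535 nm. Mean with SEM of three independent experiments.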

HepG2 [20] = test: Photocytotoxicity against human HepG2 cells assessed as decrease in cell viability at 0.19 uM preincubated in dark for 2 hrs followed by illumination by halogen lamp for 20 mins by MTT assay relative to control; assay type: functional
In short: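 Light-dose study: HepG2 cells given 0.19 μM for 2 h, washed twice with PBS, re-fed, then illuminated with halogen lamp (λ > 610 nm, 40 mW cm−2) for 10, 15, 20 or 25 min. Viability by MTT (4 h, 37 °C), DMSO, absorbance at 490 nm.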

[21] = Drug uptake in human HeLa cells at 2 uM incubated for 2 hrs upon one-photon excitation by confocal microscopic method; assay type: ADME, cell-based
In short: (§9)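 HeLa cells (about 1.2 × 10^5) grown overnight on glass-bottom dishes, then treated with 2 μM in medium containing 0.125% v/v DMF and 0.025% v/v Tween 80 for 2 h. Rinsed with PBS and imaged by laser scanning microscopy with 633 nm (one-photon) or 800 nm (two-photon) excitation.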

[22] = Drug uptake in endoplasmic reticulum of human HepG2 cells at 2 uM after 2 hrs by ER-tracker green-based confocal microscopic method; assay type: ADME, subcellular; details: hepg2, 2 h; in short: as §2
[23] = Dark toxicity against human HeLa cells assessed as decrease in cell viability at 0.0125 to 0.4 uM incubated for 2 hrs by MTT assay; assay type: cell-based; in short: as §4
HeLa [24] = test: Induction of apoptosis in human HeLa cells assessed as cell shrinkage at 2 uM preincubated in dark for 2 hrs followed by two photon irradiation for 10 mins measured after 3 hrs by bright field microscopic method; assay type: functional, cell-based; in short: as §5
[25] = Drug uptake in human HeLa cells at 2 uM incubated for 2 hrs upon two-photon excitation by confocal microscopic method; assay type: ADME, cell-based; in short: as §9
HepG2 [26] = test: Induction of reactive oxygen species generation in human HepG2 cells at 0.05 to 0.8 uM after 2 hrs in presence of light by H2DCFDA probe-based fluorescence assay; assay type: functional, cell-based; in short: as §8
[27] = Drug uptake in mitochondria of human HeLa cells at 2 uM after 2 hrs by Mito-tracker green-based confocal microscopic method; assay type: ADME; in short: as §2
[28] = Drug uptake in lysosome of human HepG2 cells at 2 uM after 2 hrs by […]-based confocal microscopic method; assay type: ADME, subcellular; details: hepg2, 2 h
HeLa [29] = test: Induction of apoptosis in human HeLa cells at 2 uM preincubated in dark for 2 hrs followed by two photon irradiation for 10 mins measured after 3 hrs by propidium iodide staining-based laser scanning microscopic method; assay type: functional, cell-based; in short: as §5
[30] = Drug uptake in lysosome of human HeLa cells at 2 uM after 2 hrs by […]-based confocal microscopic method; assay type: ADME, subcellular
HepG2 [31] = test: Ratio of compound activity for induction of reactive oxygen species generation in human HepG2 cells at 0.8 uM in presence of light to in absence of light; assay type: toxicity, cell-based; details: hepg2, 0.8 µM; in short: as §8
HepG2 [32] = test: Induction of endoplasmic reticulum stress in human HepG2 cells assessed as upregulation of CHOP expression at 0.15 uM after 4 to 8 hrs in absence of light by Western blot method; assay type: cell-based; details: hepg2, 0.15 µM; in short: as §6
HepG2 [33] = test: Induction of endoplasmic reticulum stress in human HepG2 cells assessed as upregulation of GRP78 expression at 0.15 uM after 4 to 8 hrs in absence of light by Western blot method; assay type: cell-based; details: hepg2, 0.15 µM; in short: as §6
[34] = Drug uptake in human HeLa cells at 2 uM after 2 hrs by flow cytometric method; assay type: ADME, cell-based; in short: as §3
[35] = Drug uptake in endoplasmic reticulum of human HeLa cells at 2 uM after 2 hrs by ER-tracker green-based confocal microscopic method; assay type: ADME, subcellular; in short: as §2
[36] = Dark toxicity against human HepG2 cells assessed as decrease in cell viability at 0.0125 to 0.4 uM incubated for 2 hrs by MTT assay; assay type: cell-based; details: hepg2, 2 h; in short: as §4
[37] = Drug uptake in mitochondria of human HepG2 cells at 2 uM after 2 hrs by Mito-tracker green-based confocal microscopic method; assay type: ADME; details: hepg2, 2 h; in short: as §2
HepG2 [38] = test: Induction of endoplasmic reticulum stress in human HepG2 cells assessed as upregulation of CHOP expression at 0.15 uM after 4 to 8 hrs in presence of light by Western blot method; assay type: functional, cell-based; in short: as §6
HepG2 [39] = test: Increase in intracellular calcium levels in human HepG2 cells at 0.05 to 0.8 uM after 2 hrs in presence of light by fluo-3 AM dye-based fluorescence assay relative to control; assay type: functional; in short: as §7
[40] = Drug uptake in human HepG2 cells at 2 uM after 2 hrs by flow cytometric method; assay type: ADME, cell-based; details: hepg2, 2 h; in short: as §3

## COCCOCCOCCn1c2ccccc2c2cc(/C=C/C3=[N+]4C(=C(c5ccc(OCC(=O)NCCc6ccc(S(=O)(=O)NC(=O)NC7CCCCC7)cc6)cc5)c5c(C)c(Br)c(/C=C/c6ccc7c(c6)c6ccccc6n7CCOCCOCCOC)n5[B-]4(F)F)C(C)=C3Br)ccc21
[1]
  Drug uptake: Not Active
HeLa [2]
  IC50: 3200 nM
[3]
  Stability: Stable
[4]
  Activity: Active
[5]
  Drug uptake: Active
HepG2 [6]
  IC50: 5200 nM
[7]
  Activity: Active
[8]
  Drug uptake: Active
[9]
  Drug uptake: Active
[10]
  Drug uptake: Not Active
[11]
  Drug uptake: Not Active
[12]
  Activity: Non-Toxic
[13]
  Activity: Non-Toxic
[14]
  Drug uptake: Active
[15]
  Drug uptake: Not Active

## COCCOCCOCCOc1ccc(/C=C/C2=[N+]3C(=C(c4ccc(OCC(=O)NCCc5ccc(S(=O)(=O)NC(=O)NC6CCCCC6)cc5)cc4)c4c(C)c(Br)c(/C=C/c5ccc(OCCOCCOCCOC)cc5)n4[B-]3(F)F)C(C)=C2Br)cc1
HeLa [16]
  Activity: Non-Toxic
HepG2 [17]
  Activity: Active
HepG2 [18]
  Activity: Non-Toxic
HepG2 [19]
  Activity: Non-Toxic
HepG2 [20]
  Activity: 50%
HeLa [2]
  IC50: 90 nM
[3]
  Stability: Stable
[21]
  Drug uptake: Active
[22]
  Drug uptake: Active
[23]
  Activity: Non-Toxic
[4]
  Activity: Active
HeLa [24]
  Activity: Active
[25]
  Drug uptake: Active
HepG2 [26]
  Activity: Dose-dependent effect
HepG2 [6]
  IC50: 160 nM
[7]
  Activity: Active
[27]
  Drug uptake: Not Active
[28]
  Drug uptake: Not Active
HeLa [29]
  Activity: Active
[30]
  Drug uptake: Not Active
HepG2 [31]
  Ratio: 9
HepG2 [32]
  Activity: Non-Toxic
HepG2 [33]
  Activity: Non-Toxic
[34]
  Drug uptake: Active
[35]
  Drug uptake: Active
[36]
  Activity: Non-Toxic
[37]
  Drug uptake: Not Active
HepG2 [38]
  Activity: Active
HepG2 [39]
  fold change (FC): 3.5
[40]
  Drug uptake: Active
